TRPC4 act – opens the mouse TRPC4 cation channel; hit rate 0.49% among 310,000; Q9QUQ5; B-score at 10 µM; HEK293 TRPC4beta/mu-opioid, Fluo4 calcium fluorescence; stronger effect = higher value;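 active = B-score above 5 SD of library B-scores, and initial fluorescence ratio not above library mean plus 5 SD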;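 note: positive B-score marks a calcium rise read as TRPC4 activation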
Target sequence (Q9QUQ5 whole entry, looked up): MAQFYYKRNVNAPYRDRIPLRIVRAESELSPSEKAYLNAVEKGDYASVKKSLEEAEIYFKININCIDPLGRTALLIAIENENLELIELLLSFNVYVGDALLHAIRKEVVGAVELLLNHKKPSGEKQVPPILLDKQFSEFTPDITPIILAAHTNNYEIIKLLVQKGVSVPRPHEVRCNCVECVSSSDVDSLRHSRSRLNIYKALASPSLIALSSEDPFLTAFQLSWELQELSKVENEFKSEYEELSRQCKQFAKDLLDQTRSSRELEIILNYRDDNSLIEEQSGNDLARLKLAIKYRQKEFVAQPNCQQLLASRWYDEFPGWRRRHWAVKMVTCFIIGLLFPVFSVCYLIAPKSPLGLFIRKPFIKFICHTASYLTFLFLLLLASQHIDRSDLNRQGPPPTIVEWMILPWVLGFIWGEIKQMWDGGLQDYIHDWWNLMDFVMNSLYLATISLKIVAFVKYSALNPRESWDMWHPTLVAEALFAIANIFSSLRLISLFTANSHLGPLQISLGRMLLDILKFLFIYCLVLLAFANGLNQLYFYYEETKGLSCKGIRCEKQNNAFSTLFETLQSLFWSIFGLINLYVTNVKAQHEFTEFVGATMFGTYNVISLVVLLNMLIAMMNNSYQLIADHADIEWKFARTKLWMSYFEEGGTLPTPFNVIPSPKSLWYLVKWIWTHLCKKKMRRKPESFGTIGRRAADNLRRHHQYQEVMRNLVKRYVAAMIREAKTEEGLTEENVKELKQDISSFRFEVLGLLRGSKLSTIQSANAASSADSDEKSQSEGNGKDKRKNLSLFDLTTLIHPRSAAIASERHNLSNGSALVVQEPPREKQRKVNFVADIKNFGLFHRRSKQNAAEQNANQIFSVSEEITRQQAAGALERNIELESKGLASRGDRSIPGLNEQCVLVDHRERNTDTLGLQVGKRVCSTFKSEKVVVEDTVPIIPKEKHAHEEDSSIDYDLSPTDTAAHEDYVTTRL
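Assay system: HEK293 stable line with TRPC4beta plus mu-opioid receptor. Times: dye 45 min RT, read 110 s. Measured by: kinetic Fluo4 calcium fluorescence. Measure: B score of integrated ratio. Controls: assay buffer as low control, maximal DAMGO as high control.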
TRPC6 act – activators of mouse TRPC6 channel; AID 2550; B-score at 10 µM; hit rate 0.13% among 310,000; HEK293-TRPC6 membrane potential dye fluorescence; stronger effect = higher value;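 active = B-score of the integrated fluorescence ratio above library mean plus 3 SD, and starting fluorescence ratio within library mean plus 5 SD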;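 note: higher score means more depolarization so channel activation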
TRPC4 block – inhibitors of mouse TRPC4 channel; Q9QUQ5; HEK293 TRPC4beta/mu-opioid, DAMGO-evoked Fluo4 calcium flux; stronger effect = lower value; B-score at 10 µM; hit rate 0.39% among 300,000;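 active = B-score over 3 SD under the library average, no early fluorescence shift, positive overall ratio signal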
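Assay system: TRPC4beta/mu-opioid receptor HEK293 cell line; compound dosing: single concentration per test compound; detection: Fluo4 Ca2+ flux fluorescence; evaluation: per-well B score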
TRPC4 PAM – allosterically enhances the mouse TRPC4 cation channel; Q9QUQ5; HEK293 TRPC4beta/mu-opioid, DAMGO EC20, Fluo-4 Ca2+ flux; stronger effect = higher value; B-score at 10 µM; hit rate 0.42% among 310,000; AID 2227;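 active = B-score of calcium response area above 5 SD of library B-scores, with initial fluorescence ratio within 5 SD of library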;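 note: B-score of integrated fluorescence ratio over time as area under calcium response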
TRPC6 inhibitor – blocks the mouse TRPC6 cation channel; Q61143; HEK293-TRPC6, membrane potential dye, ACh-evoked depolarization; stronger effect = lower value; B-score at 10 µM; hit rate 1.1% among 310,000; AID 2553;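 active = B-score under library mean minus 3 SD, initial fluorescence not abnormally high, positive integrated signal ratio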;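 note: B-score derived from integrated fluorescence ratio over the kinetic read; more negative B-score means stronger inhibition of depolarization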
TRPC4 spec 2 – mouse TRPC4 off-target activity of TRPC6 inhibitors, second screen; shares compounds with TRPC6 inhibitor; HEK293 TRPC4/MOR, membrane potential dye fluorescence; channel activated by saturating DAMGO dose; inhibition, % at 10 µM; hit rate 42% among 920; AID 2776;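 active = compounds whose fluorescence signal differed from control wells by over 3 SD, either direction, in both duplicate plates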
TRPC4 spec – tests whether TRPC6 inhibitors also affect mouse TRPC4. shares compounds with TRPC6 inhibitor. HEK293 TRPC4/mu-opioid, membrane potential fluorescence. activity change, negative = inhibition, % at 10 µM. hit rate 61% among 920. AID 2777;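 active = rise or fall in signal beyond 3 SD of buffer-only wells in both replicate plates, either sign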;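 note: integrated kinetic ratio of fluorescence range over baseline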
HEK293 MPD ctr 2-1 – second check of TRPC6 inhibitor effects in parental HEK293 cells | shares compounds with TRPC6 inhibitor | parental HEK293 membrane potential dye fluorescence; maximal acetylcholine challenge after compound addition | signal change vs control, % at 10 µM | hit rate 31% among 920;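 active = membrane potential signal moving either way by over 3 SD of the maximum-effect control, in both duplicate plates, meaning non-specific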
HEK293 MPD ctr-1 – parental HEK293 nonspecific activity of TRPC6 inhibitors; hit rate 60% among 920; shares compounds with TRPC6 inhibitor; membrane potential signal change, % at 10 µM; parental HEK293 membrane potential dye fluorescence;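 active = membrane potential signal shifting up or down by more than 3 SD of buffer-only wells, on both duplicate plates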
HEK293 MPD ctr-2 – counter-screen for TRPC6 modulators: effect in parental HEK293 cells. shares compounds with TRPC6 inhibitor. membrane potential dye fluorescence. membrane potential signal change, % at 10 µM. hit rate 51% among 2,400. AID 488924;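 active = membrane potential signal moves up or down beyond 5 SD from buffer-only wells, on both duplicate plates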
HEK293 MPD ctr 2-2 – second counter-screen for TRPC6 modulators: effect in parental HEK293 cells; inhibition, % at 10 µM; hit rate 14% among 2,400; shares compounds with TRPC6 inhibitor; AID 488926; membrane potential dye fluorescence; after compound, maximal acetylcholine stimulation;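 active = membrane potential signal drops by more than 5 SD from the mean control signal, in both duplicate plates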;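 note: plate controls were acetylcholine ECmax control wells for no effect and buffer only wells for full effect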
TRPC4 ctr mod – mouse TRPC4 off-target activity of TRPC6 modulators; shares compounds with TRPC6 inhibitor; HEK293 TRPC4/mu-opioid, membrane potential fluorescence; percent change from control (negative = decrease, positive = increase), % at 10 µM; hit rate 69% among 2,400;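 active = membrane potential signal moved up or down beyond 5 SD of buffer control wells, in both duplicate plates, actives on both sides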;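 note: plate controls were assay buffer wells for no effect and DAMGO maximal-effect wells for full effect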
TRPC4 ctr inh 2 – second check of whether TRPC6 modulators also affect mouse TRPC4; shares compounds with TRPC6 inhibitor; HEK293 TRPC4/mu-opioid, membrane potential dye fluorescence; stimulated with maximal-effect DAMGO; inhibition, % at 10 µM; hit rate 55% among 2,400;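 active = drop in membrane potential signal beyond 5 SD of the control wells in both duplicate plates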;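 note: TRPC4 counter screen for TRPC6 hits run under conditions tuned for TRPC6 not TRPC4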
TRPC6 block conf – mouse TRPC6 inhibitor confirmation; shares compounds with TRPC6 inhibitor; HEK293-TRPC6, membrane potential dye, ACh-evoked depolarization; inhibition, % at 10 µM; hit rate 43% among 3,300; AID 488960;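 active = fluorescence ratio falls more than 5 SD below the full-stimulation control mean, in both duplicate runs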;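 note: integrated fluorescence ratio of peak minus minimum over baseline after agonist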
TRPC6 act conf – confirmation of mouse TRPC6 activators | shares compounds with TRPC6 inhibitor | HEK293-TRPC6 membrane potential dye fluorescence, FDSS | activation, % at 10 µM | hit rate 11% among 2,800 | AID 488961;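 active = ratio signal rise beyond 5 SD above unstimulated control wells' mean, seen in both duplicate runs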;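 note: plate controls were buffer EC0 wells for no effect and acetylcholine ECmax response for full effect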
* hit, by the source's call; i = inactive; · = not tested or not shown; ! = not active in a repeat. Shown are actives, neighbours in structure and some others; about 2.3% of the full set was active somewhere.

SMILES	TRPC4 act	TRPC6 act	TRPC4 block	TRPC4 PAM	TRPC6 inhibitor	HEK293 MPD ctr-2	HEK293 MPD ctr 2-2	TRPC4 ctr mod	TRPC4 ctr inh 2	TRPC6 block conf	TRPC6 act conf	others
Nc1ccccc1Nc1cc(-c2ccccc2)nn1-c1cccc(Cl)c1	i	i	i	i	-5.6*	i	i	i	30%*	i	i
Cc1nn(-c2cccc(Cl)c2)c2nc(-c3ccco3)cc(C(=O)O)c12	i	i	i	i	i	·	·	·	·	·	·
CCCCNC(=O)N1CCc2[nH]c3ccccc3c2C1	i	i	i	i	-6.1*	i	i	i	i	72%*	·
Nc1ccc2oc3ccccc3c2c1	i	i	i	i	i	·	·	·	·	·	·
O=C(CNC(=O)C1(c2ccccc2)CC1)Nc1ccc(F)c(F)c1	i	i	i	i	i	·	·	·	·	·	·
CCOC(=O)C1=NN(c2ccc(Cl)cc2)C(c2ccccc2)CC1=O (centres undefined)	i	i	i	i	-7.5*	·	·	·	·	i	i	TRPC4 spec 2=i;TRPC4 spec=i;HEK293 MPD ctr 2-1=i;HEK293 MPD ctr-1=i
CCN1CCC[C@H]1CNC(=O)c1c(O)c(Cl)cc(Cl)c1OC	i	i	i	i	-7.4*!	·	·	·	·	i	i	TRPC4 spec 2=i;TRPC4 spec=i;HEK293 MPD ctr 2-1=i;HEK293 MPD ctr-1=i
CCOCCCNc1nc2nc3ccc(C)cn3c(=O)c2cc1C(=O)NCC1CCCO1 (centres undefined)	i	i	i	i	-5.5*	149%*	61%*	24%*	i	i	·
COc1ccccc1/C=C/CN1CCC(Oc2ccc(C(=O)N3CCCCC3)cc2)CC1	i	i	i	i	-5.8*	240%*	i	22%*	80%*	51%*	·
CC(C)(C)NC(=O)Cn1nnc(-c2ccccc2NC(=O)c2cnccn2)n1	i	13*	i	i	-7.1*	i	i	20%*	i	i	72%*
COc1cccc(CNc2nc3ccccc3n2C)c1O	i	i	i	i	-5.7*	i	i	i	43%*	i	i
Cc1ccc(NC(=O)[C@H](C)NC(=O)C2CCN(C(=O)[C@@H](N)C(C)C)CC2)cc1	i	i	i	i	i	·	·	·	·	·	·
CCOC(=O)c1c(NC(=O)COC(=O)c2cc(OC)c(OC)cc2[N+](=O)[O-])sc(C)c1C	i	i	i	i	-5.1*	i	i	i	40%*	i	i
CCOc1ccc(/C=C(\C(=O)O)c2ccc(S(=O)(=O)N3CCOCC3)s2)cc1OC	i	i	i	i	i	·	·	·	·	·	·
CCC(C)NC(=O)c1cc(-c2ccc3c(c2)OCO3)on1 (centres undefined)	i	i	i	i	i	·	·	·	·	·	·
